Mdm2 MdmX PPI – human Mdm2/MdmX binding inhibition; AID 485346; inhibition, % at 8 µM; SaOS-2 split-luciferase Mdm2/MdmX complementation, luminescence; hit rate 3% among 330,000;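 active = inhibition of at least 50% at 8 µM in the primary screen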
Target sequence (O15151 whole entry, looked up): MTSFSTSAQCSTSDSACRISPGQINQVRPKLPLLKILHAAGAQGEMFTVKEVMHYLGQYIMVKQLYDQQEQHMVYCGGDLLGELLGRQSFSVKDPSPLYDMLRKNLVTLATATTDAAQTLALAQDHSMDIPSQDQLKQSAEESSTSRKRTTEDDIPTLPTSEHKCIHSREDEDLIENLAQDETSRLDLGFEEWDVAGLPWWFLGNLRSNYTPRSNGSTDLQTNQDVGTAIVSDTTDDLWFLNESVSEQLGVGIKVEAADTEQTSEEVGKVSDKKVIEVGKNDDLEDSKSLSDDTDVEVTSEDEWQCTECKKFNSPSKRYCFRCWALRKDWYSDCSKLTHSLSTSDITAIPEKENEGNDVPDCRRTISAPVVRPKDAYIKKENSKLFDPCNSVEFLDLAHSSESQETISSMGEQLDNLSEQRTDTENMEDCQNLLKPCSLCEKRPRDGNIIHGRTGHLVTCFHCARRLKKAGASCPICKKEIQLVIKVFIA
Target sequence (Q00987 whole entry, looked up): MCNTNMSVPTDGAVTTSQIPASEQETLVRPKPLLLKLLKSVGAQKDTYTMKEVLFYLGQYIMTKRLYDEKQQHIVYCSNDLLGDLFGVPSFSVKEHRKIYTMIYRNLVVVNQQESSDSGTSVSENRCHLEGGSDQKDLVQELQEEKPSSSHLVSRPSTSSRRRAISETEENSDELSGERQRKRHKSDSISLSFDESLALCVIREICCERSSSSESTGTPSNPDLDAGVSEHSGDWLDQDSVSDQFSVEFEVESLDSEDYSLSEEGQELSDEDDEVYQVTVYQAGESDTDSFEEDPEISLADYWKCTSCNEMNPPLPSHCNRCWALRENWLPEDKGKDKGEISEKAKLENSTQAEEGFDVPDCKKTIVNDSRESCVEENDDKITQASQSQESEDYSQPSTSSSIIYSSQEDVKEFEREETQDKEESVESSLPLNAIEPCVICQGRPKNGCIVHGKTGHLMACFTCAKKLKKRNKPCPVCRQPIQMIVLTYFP
CSC inhib – cancer stem cell inhibition | cancer stem cell-like cells viability, luminescence | inhibition, % at 7.5 µM | hit rate 1.1% among 300,000; in the data active = inhibition above about 75%; inconclusive = no clear call, values can overlap the other calls; tested in HMLE shEcad cells
T cruzi inh – blocks replication of Trypanosoma cruzi | T. cruzi beta-gal in NIH3T3, luminescence, 90 h | inhibition, % (no concentration beside the values) | hit rate 1.4% among 300,000;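 active = mean inhibition across valid replicates above about 55%, limit read from the data; inconclusive = mean below that limit but half or more replicates reach it; inactive = mean below it, under half of replicates reach it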;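 note: signal also drops with host cell toxicity which is not excluded here; higher percent means less beta-gal luminescence so fewer parasites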
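System: mouse NIH/3T3 fibroblasts infected with β-gal-expressing T. cruzi Tulahuen C4 / Input: NIH/3T3 cells, 5,000 per well / Buffer or medium: Low-serum DMEM with 2% FBS / Probe or stimulus: 5000 reporter trypomastigotes per well / Schedule: ≥90 h infection period, 3 h prior cell attachment / Measured by: GalScreen luminescence, 60 min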
Beta apoptosis – beta cell apoptosis inhibition; INS-1E cytokine-induced death, ATP luminescence, 48 h; percent of positive-control rescue, neutral wells zero; protection from apoptosis, % (no concentration beside the values); hit rate 0.8% among 300,000; AID 435005;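 active = Every replicate reaches about 75%, or at least half do and their mean reaches it too, limit read from the data; inconclusive = At least half of replicates reach the limit but their mean does not; inactive = Under half of replicates reach the limit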;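 note: higher means more ATP so stronger rescue from cytokine killing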
SKKanGAS inh – SKKanGAS growth inhibition; inhibition, % at 7.5 µM; AID 1662; S. pyogenes SKKanGAS, kanamycin growth, BacTiter-Glo, 6 h; hit rate 1.3% among 300,000;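 active = mean replicate score, as percent of positive control median, at least 50; inconclusive = mean below 50 but one replicate at or above 50; inactive = mean and every replicate below 50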;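 note: strain carries kanamycin resistance gene driven by streptokinase promoter and grows in 40 µg/ml kanamycin; loss of luminescence reflects streptokinase promoter inhibition or plain growth inhibition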
Calb FLC – C. albicans growth modulation with fluconazole. C. albicans CaCi-2 (fluconazole-resistant clinical isolate) + fluconazole, Alamar Blue growth, 48 h. growth inhibition, % (no concentration beside the values). hit rate 0.57% among 300,000. AID 1979;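 active = growth inhibition above about 58% in most replicates, limit read from the data, passing the limit was not always enough; inconclusive = exactly half the replicates above a set limit; inactive = most replicates below a set limit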;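 note: all wells also contain fluconazole at 8 µg/ml as a sub-toxic cotreatment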
Mdm2-MdmX conf – confirmation of human Mdm2/MdmX interaction inhibitors; shares compounds with Mdm2 MdmX PPI; Mdm2-MdmX binding, luminescent assay; hit rate 55% among 10,000; inhibition, % at 8 µM; in the data active = inhibition above about 40%
Full FLuc ctr – inhibits full-length luciferase, flagging false Mdm2/MdmX hits. shares compounds with Mdm2 MdmX PPI. hit rate 77% among 6,200. SaOS-2 full-length luciferase counterscreen, luminescence. AID 504607. inhibition, % at 8 µM;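 active = mean inhibition at 8 µM reaching about 37%, which flags the compound as non-specific, limit read from the data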;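 note: p53-null SaOS-2 cells with luciferase driven by a doxycycline-inducible promoter; compound on cells about two nights before reading with doxycycline added after day one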
Hits are given with their value; – = inactive; ? = inconclusive; · = not tested or not shown. Sampled rows, rich in hits. Any-hit rate of the full collection: about 5.7%.

SMILES	Mdm2 MdmX PPI	CSC inhib	T cruzi inh	Beta apoptosis	SKKanGAS inh	Calb FLC	Mdm2-MdmX conf	Full FLuc ctr
CCOc1cc(N2CCOCC2)c(OCC)cc1NC(=O)c1cc(-c2ccco2)nc2ccccc12	69.5	–	–	–	–	–	65.8	72.4
COc1ccc2ccc(=O)oc2c1CC(=O)C(C)C	–	·	·	·	·	·	·	·
C=C1CCC[C@]2(C)C[C@H]3OC(=O)C(CN(Cc4ccc(OC)c(OC)c4)CC(C)O)[C@H]3CC12 (some centres not stated)	68	–	–	–	–	–	48	40
Oc1cccc(C(O)CNCc2ccc(-c3ccccc3)cc2)c1 (configuration not stated)	–	–	–	–	–	–	·	·
CC(C)Cn1c(C(C)C)nc([N+](=O)[O-])c1Sc1ccc(Cl)cn1	–	–	–	–	–	–	·	·
CCOC(=O)c1c(NC(=O)C2COc3ccccc3O2)sc2c1CC(C)(C)NC2(C)C (configuration not stated)	84	?	–	–	–	–	52	61
Cn1nc(-c2ccc(Cl)cc2)nc2c(=O)n(C)c(=O)nc1-2	83	119	56	99	84	–	80	–
Cc1ccc(S(=O)(=O)n2cc(-c3ccccc3)c3ccccc32)cc1	63	99	·	–	·	·	57	82
COc1cccc(CNC(=O)c2cc3oc4ccccc4c3n2C)c1OC	97	–	–	–	–	–	96	47
NCc1ccccc1CS(=O)(=O)N1CCOCC1	–	–	·	–	·	·	·	·
O=C(NCCc1ccccc1)C(c1cccs1)N(C(=O)CCl)c1ccc(Cl)cc1 (configuration not stated)	98.9	–	–	–	–	–	100.1	52.5
COC(=O)[C@@]1(Cc2ccccc2)[C@H]2C(=O)N(Cc3ccccc3)C(=O)[C@H]2[C@H]2CN=C(SCc3ccc(C)cc3)N21	58	·	·	·	·	·	65	46
Fc1ccccc1N1CCN(c2ncnc3nc[nH]c23)CC1	–	–	–	–	–	–	·	·
O=c1c2c(nc3nc(NCc4ccccc4Cl)[nH]n13)CCC2	67	–	–	·	–	–	–	·
C/C(=N\NC(=O)c1ccc(CN2CCc3ccccc3C2)cc1)c1ccccc1O	55	–	64	–	–	–	65	85
O=C(c1cc(-c2ccccc2)nc2ccccc12)N1CCCC1	–	–	–	–	–	–	·	·
CCC(=O)c1ccc(O)c(OC)c1	–	–	–	–	–	–	·	·
CCOC(=O)C1=C(COC(=O)/C=C/c2ccc(OCC)c(OC)c2)NC(=O)NC1C (configuration not stated)	–	–	–	–	–	–	·	·
O=C(NC1CCCC1)c1ccc(COc2ccccc2Br)o1	–	–	–	–	–	–	·	·
O=c1[nH]c(=O)n(-c2ccc(F)cc2)c2c1C(C(F)(F)F)(C(F)(F)F)N=C(c1ccc(F)cc1)N2	53	·	–	76	–	–	–	68
Cc1c(-c2ccccc2)nc(N)c(C#N)c1-c1cccnc1	–	–	–	–	–	–	·	·
CC(NC(=O)COc1ncnc2cc([N+](=O)[O-])ccc12)c1ccccc1 (configuration not stated)	–	–	–	–	–	–	·	·
Cn1c(CCN2CCCCC2)nc2cc(NC(=O)COc3ccc(Cl)cc3)ccc21	–	–	–	–	–	·	·	·
CCOC(=O)c1c(C)n(-c2ccc(C)cc2)c2ccc(OCC(O)CNCCCO)cc12 (configuration not stated)	89	–	·	–	–	–	–	·
CC1(NC(=O)CC(c2ccccc2)(c2ccccc2)c2ccccc2)CCN(CCCc2ccccc2)C1=O (configuration not stated)	76	100	·	–	·	·	–	·
SMILES	Mdm2 MdmX PPI	CSC inhib	T cruzi inh	Beta apoptosis	SKKanGAS inh	Calb FLC	Mdm2-MdmX conf	Full FLuc ctr
Cc1ccc(C(C)C)c(OCC(=O)Nc2ccc3c(c2)nc(CCN2CCCCC2)n3C)c1	99	–	–	–	–	·	82	60
c1ccc(-c2csc(Nc3cccnc3)n2)cc1	–	–	–	–	–	–	·	·
COC(=O)c1cc2oc3ccccc3c2n1CC(=O)Nc1ccccc1OC	–	–	–	–	–	–	·	·
CCOC(=O)/C(=C\c1cccnc1)C(=O)c1cc(C(C)=O)c(Nc2ccccc2)s1	97.0	97.0	–	105.0	–	–	98.6	52.2
COc1cc(N(Cc2ccccc2)Cc2ccccc2)c2ncn(C(C)C)c2c1	–	–	·	–	·	·	·	·
O=C(N/N=C/c1c(O)ccc2ccccc12)c1ccc(Br)o1	87	156	–	102	106	–	81	54
O=C(CCS(=O)(=O)c1ccc(Cl)cc1)Nc1nc(-c2ccncc2)cs1	96.6	–	–	–	–	84.9	55.5	–
COc1ccc(/C=C2\SC(=O)N(CC(=O)NC3CCS(=O)(=O)C3)C2=O)cc1 (configuration not stated)	–	–	–	–	–	–	·	·
CC(=O)N1c2ccc(S(=O)(=O)N(C)CC(=O)NC3CCCC3)cc2CC1C (configuration not stated)	–	–	–	–	–	–	·	·
Cc1ccc(N=Cc2c(O)c3ccccc3oc2=O)cc1F	–	–	–	–	–	–	·	·
COc1cc(-c2ccc(Nc3ccccc3C(=O)O)c(OC)c2)ccc1Nc1ccccc1C(=O)O	81.0	·	·	·	·	·	–	·
Cc1ccc(OCCOC(=O)CN2C(=O)NC3(CCCC3)C2=O)cc1	–	–	–	–	–	–	·	·
CCCCn1nc(C(=O)Nc2ccc3c(c2)OCCO3)c2ccccc2c1=O	57.6	·	·	–	·	·	–	·
CN(C)c1ccc(C2CNC(c3ccc(Cl)c([N+](=O)[O-])c3)c3[nH]c4ccccc4c32)cc1 (configuration not stated)	54.1	·	57.4	–	–	–	–	62.0
COc1ccc2[nH]c3c(c2c1)CCN1C(=O)N([C@@H](C)C(=O)NC2CC2)C(=O)[C@]31C	–	–	–	–	–	–	·	·
CCOc1cccc2sc(N(CCCN(C)C)C(=O)c3ccc(S(=O)(=O)N(C)Cc4ccccc4)cc3)nc12	74	–	–	–	–	–	–	60
O=C(Nc1cccc(S(=O)(=O)N2CCCCC2)c1)c1ccccc1NS(=O)(=O)c1ccc(F)cc1	89.1	–	–	–	–	–	70.6	111.5
CCN1C(=O)c2cccc3c(Cl)ccc1c23	50.4	–	–	·	–	–	–	·
CCOC(=O)[C@@H]1[C@H]2COc3ccccc3[C@@H]2N2C(=O)N(c3ccc(F)cc3)C(=O)[C@]12C	–	–	–	–	–	–	·	·
CC(=O)N1CCc2cc(S(=O)(=O)CCC(=O)NCCc3ccc(Cl)cc3)ccc21	–	·	–	–	–	–	·	·
